Data set [1] deals with Tyrosine-protein kinase Fyn (Homo sapiens) (UniProt P06241). The data set is described as follows: Residual activity at human FYN at 10 uM in presence of 10 uM ATP relative to control. The procedure, abridged: (§1)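 Panel of Ser/Thr and Tyr protein kinases, each tested with 10 µM compound in the presence of 10 µM ATP; activity expressed relative to control.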
For data set [2], the target named is BDNF/NT-3 growth factors receptor (Homo sapiens) (UniProt Q16620). The data set is described as follows: Residual activity at human TrkB at 10 uM in presence of 10 uM ATP relative to control. The procedure, abridged: (§2)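 Single-concentration counter-screen across a panel of 80 Ser/Thr and Tyr protein kinases. Compound was tested at 10 µM with ATP at 10 µM. Activity remaining in each kinase is expressed relative to control.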

Data set [3] concerns Rattus norvegicus. The data set is described as follows: Half life in rat at 10 mg/kg, iv. In kind it is ADME, organism-based. Also on record: dose 10 mg/kg, route intravenous. Conditions: in vivo. In outline: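 Rats given a single 10 mg/kg dose, intravenously or orally. The compound was given as its potassium salt, prepared with KOH in THF/water, for the in vivo work.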

Data set [4] has as its target Cyclin-dependent kinase 2/cyclin A (Homo sapiens) (UniProt P24941+P20248+P78396). The data set is described as follows: Residual activity at human CDK2/CyclinA at 10 uM in presence of 10 uM ATP relative to control. Type of data set: protein-complex assay. In outline:
as §1

Data set [5] in a line: Metabolism in rat microsome after 1 hr. In kind it is ADME. The note with it: microsomes, read-out: Activity.
In data set [6] the target is Insulin-like growth factor 1 receptor (Homo sapiens) (UniProt P08069). The data set is described as follows: Residual activity at human IGF1R at 10 uM in presence of 10 uM ATP relative to control. The procedure, abridged: as §1
Insulin-like growth factor 1 receptor (Homo sapiens), sequence (P08069 31-736 limits assumed): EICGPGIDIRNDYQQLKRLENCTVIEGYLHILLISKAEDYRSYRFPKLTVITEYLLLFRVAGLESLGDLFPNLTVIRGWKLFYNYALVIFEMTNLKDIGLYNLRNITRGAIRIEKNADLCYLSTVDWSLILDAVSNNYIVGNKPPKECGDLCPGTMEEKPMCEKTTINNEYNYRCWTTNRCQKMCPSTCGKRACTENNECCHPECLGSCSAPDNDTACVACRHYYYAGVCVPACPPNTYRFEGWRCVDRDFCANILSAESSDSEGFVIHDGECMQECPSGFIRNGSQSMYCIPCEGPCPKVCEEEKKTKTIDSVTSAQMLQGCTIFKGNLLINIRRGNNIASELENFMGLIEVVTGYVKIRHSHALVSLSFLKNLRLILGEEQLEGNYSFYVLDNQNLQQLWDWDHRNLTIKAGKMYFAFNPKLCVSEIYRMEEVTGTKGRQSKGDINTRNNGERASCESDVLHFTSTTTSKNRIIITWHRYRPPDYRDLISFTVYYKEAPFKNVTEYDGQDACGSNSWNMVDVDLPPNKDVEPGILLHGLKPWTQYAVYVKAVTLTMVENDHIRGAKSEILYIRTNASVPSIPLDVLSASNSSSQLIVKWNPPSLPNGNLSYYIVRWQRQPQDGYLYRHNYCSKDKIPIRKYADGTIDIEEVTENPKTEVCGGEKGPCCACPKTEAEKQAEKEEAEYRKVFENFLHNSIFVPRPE
Insulin-like growth factor 1 receptor (Homo sapiens), sequence (P08069 741-1367 limits assumed): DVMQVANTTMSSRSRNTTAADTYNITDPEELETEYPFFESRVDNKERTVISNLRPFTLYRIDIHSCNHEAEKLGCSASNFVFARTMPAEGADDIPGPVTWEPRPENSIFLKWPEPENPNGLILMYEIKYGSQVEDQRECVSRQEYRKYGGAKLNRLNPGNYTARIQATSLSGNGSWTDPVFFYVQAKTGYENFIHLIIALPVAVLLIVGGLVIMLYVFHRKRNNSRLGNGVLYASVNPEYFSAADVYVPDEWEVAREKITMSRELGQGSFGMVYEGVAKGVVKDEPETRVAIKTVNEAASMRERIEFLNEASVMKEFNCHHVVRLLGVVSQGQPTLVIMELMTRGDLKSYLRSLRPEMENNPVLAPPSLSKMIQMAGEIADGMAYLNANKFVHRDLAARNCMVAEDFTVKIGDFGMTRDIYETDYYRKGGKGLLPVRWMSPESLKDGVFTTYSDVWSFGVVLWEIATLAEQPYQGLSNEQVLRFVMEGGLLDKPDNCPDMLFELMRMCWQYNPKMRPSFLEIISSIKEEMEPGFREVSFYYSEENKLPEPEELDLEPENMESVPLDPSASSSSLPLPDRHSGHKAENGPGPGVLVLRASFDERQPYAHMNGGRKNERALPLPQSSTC
Data set [7] addresses Protein kinase C eta type (Homo sapiens) (UniProt P24723). Put plainly: Residual activity at human PKCeta at 10 uM in presence of 10 uM ATP relative to control. The procedure, abridged:
as §2

The target of data set [8] is Cyclin-dependent kinase 2/cyclin E (Homo sapiens) (UniProt P24864+P24941+O96020). Put plainly: Residual activity at human CDK2/CyclinE at 10 uM in presence of 10 uM ATP relative to control. In kind it is protein-complex assay. The procedure, abridged: as §1
Data set [9] deals with Protein kinase C theta type (Homo sapiens) (UniProt Q04759). Put plainly: Residual activity at human PKCtheta at 10 uM in presence of 10 uM ATP relative to control. In outline:
as §2

The species named for data set [10] is Rattus norvegicus. The data set is described as follows: Residual activity at rat AMPK at 10 uM in presence of 10 uM ATP relative to control. In outline:
as §2

The target in data set [11] is 3-phosphoinositide-dependent protein kinase 1 (Homo sapiens) (UniProt O15530). Put plainly: Residual activity at human PDK1 at 10 uM in presence of 10 uM ATP relative to control. The procedure, abridged: as §2
For data set [12], the target named is Mitogen-activated protein kinase 11 (Homo sapiens) (UniProt Q15759). The data set is described as follows: Residual activity at human SAPK2b at 10 uM in presence of 10 uM ATP relative to control. In outline:
as §2

Data set [13] relates to THP-1. The data set is described as follows: Inhibition of MCP1-induced chemotaxis of THP1 cells. Type of data set: functional, cell-based. The note with it: Homo sapiens.
The target in data set [14] is Mitogen-activated protein kinase 12 (Homo sapiens) (UniProt P53778). The data set is described as follows: Residual activity at human SAPK3 at 10 uM in presence of 10 uM ATP relative to control. In outline: as §2
Mitogen-activated protein kinase 12 (Homo sapiens), sequence (P53778 whole entry): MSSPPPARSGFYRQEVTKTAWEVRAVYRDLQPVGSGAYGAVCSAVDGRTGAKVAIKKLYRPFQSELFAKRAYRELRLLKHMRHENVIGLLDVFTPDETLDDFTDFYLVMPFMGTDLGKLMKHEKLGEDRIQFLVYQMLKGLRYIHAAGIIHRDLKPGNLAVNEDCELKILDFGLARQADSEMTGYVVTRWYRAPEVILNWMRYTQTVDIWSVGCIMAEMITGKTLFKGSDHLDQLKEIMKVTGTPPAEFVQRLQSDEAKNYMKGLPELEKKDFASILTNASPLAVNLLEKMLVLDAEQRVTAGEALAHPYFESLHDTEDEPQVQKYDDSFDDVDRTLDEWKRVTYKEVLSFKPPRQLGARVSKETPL
For data set [15], the target named is Protein kinase C delta type (Homo sapiens) (UniProt Q05655). The data set is described as follows: Residual activity at human PKCdelta at 10 uM in presence of 10 uM ATP relative to control. In outline:
as §2

Data set [16] concerns the target CDK3/cyclin E (Homo sapiens) (UniProt P24864+O96020+Q00526). The data set is described as follows: Residual activity at human CDK3/CyclinE at 10 uM in presence of 10 uM ATP relative to control. Type of data set: protein-complex assay. The procedure, abridged: as §1
Data set [17] has as its target Ribosomal protein S6 kinase alpha-1 (Homo sapiens) (UniProt Q15418). Put plainly: Residual activity at human Rsk1 at 10 uM in presence of 10 uM ATP relative to control. In outline:
as §2

Data set [18] concerns the target Protein kinase C epsilon type (Homo sapiens) (UniProt Q02156). The data set is described as follows: Residual activity at human PKCepsilon at 10 uM in presence of 10 uM ATP relative to control. In outline:
as §2

Data set [19] concerns the target Ribosomal protein S6 kinase alpha-3 (Homo sapiens) (UniProt P51812). The data set is described as follows: Residual activity at human Rsk3 at 10 uM in presence of 10 uM ATP relative to control. In outline:
as §2

Here are results for 1 compound from ChEMBL document CHEMBL1138050, “Furan-2-ylmethylene thiazolidinediones as novel, potent, and selective inhibitors of phosphoinositide 3-kinase gamma” (J Med Chem, 2006).

CDK3/cyclin E (Homo sapiens), sequence (O96020 whole entry, looked up): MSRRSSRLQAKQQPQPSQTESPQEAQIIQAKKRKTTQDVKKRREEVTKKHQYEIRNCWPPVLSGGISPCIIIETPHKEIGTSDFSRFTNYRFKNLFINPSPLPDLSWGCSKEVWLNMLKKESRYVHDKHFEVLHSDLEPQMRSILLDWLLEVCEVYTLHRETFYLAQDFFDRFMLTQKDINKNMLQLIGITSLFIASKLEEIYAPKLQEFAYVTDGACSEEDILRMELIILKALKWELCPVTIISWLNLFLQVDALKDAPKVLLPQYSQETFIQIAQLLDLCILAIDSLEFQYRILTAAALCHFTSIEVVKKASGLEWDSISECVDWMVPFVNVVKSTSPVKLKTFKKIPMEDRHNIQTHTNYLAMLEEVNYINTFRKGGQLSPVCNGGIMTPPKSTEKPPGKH
CDK3/cyclin E (Homo sapiens), sequence (P24864 whole entry, looked up): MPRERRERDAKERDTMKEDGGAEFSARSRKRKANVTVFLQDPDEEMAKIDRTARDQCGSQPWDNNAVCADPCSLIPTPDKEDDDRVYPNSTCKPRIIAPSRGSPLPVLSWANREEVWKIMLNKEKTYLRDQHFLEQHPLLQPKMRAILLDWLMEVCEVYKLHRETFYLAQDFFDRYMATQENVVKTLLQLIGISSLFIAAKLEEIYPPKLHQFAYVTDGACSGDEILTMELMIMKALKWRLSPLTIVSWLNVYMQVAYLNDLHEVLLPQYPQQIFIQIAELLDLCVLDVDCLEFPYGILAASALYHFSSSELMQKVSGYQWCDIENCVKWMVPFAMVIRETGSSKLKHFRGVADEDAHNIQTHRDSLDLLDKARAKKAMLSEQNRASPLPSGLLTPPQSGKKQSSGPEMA
CDK3/cyclin E (Homo sapiens), sequence (Q00526 whole entry, looked up): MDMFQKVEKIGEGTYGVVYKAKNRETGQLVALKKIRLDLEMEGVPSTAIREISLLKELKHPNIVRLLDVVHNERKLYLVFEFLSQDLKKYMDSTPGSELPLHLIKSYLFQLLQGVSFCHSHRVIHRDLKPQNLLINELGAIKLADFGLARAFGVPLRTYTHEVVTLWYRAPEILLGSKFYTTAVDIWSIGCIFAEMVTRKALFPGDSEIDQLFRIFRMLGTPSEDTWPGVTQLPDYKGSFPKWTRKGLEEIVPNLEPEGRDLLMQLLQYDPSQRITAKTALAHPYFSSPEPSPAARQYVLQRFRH
Ribosomal protein S6 kinase alpha-1 (Homo sapiens), sequence (Q15418 whole entry): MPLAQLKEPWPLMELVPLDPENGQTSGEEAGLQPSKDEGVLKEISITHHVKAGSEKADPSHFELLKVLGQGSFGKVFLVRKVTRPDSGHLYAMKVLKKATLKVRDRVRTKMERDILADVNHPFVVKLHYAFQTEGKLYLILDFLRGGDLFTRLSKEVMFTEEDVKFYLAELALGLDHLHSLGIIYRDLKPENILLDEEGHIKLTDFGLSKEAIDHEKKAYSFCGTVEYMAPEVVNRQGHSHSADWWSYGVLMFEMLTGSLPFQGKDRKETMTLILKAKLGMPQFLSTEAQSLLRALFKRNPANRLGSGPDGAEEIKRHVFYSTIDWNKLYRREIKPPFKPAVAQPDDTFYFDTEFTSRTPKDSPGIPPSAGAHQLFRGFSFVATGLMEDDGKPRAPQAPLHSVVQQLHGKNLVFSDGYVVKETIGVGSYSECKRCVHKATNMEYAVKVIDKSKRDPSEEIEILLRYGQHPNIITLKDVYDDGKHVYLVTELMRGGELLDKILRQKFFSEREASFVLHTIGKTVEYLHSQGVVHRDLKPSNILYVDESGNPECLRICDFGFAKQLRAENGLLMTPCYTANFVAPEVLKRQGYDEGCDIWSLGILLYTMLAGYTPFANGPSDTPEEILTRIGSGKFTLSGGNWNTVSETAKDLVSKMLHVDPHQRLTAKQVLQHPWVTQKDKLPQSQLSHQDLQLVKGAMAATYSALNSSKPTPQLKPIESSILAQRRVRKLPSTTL
Protein kinase C theta type (Homo sapiens), sequence (Q04759 whole entry, looked up): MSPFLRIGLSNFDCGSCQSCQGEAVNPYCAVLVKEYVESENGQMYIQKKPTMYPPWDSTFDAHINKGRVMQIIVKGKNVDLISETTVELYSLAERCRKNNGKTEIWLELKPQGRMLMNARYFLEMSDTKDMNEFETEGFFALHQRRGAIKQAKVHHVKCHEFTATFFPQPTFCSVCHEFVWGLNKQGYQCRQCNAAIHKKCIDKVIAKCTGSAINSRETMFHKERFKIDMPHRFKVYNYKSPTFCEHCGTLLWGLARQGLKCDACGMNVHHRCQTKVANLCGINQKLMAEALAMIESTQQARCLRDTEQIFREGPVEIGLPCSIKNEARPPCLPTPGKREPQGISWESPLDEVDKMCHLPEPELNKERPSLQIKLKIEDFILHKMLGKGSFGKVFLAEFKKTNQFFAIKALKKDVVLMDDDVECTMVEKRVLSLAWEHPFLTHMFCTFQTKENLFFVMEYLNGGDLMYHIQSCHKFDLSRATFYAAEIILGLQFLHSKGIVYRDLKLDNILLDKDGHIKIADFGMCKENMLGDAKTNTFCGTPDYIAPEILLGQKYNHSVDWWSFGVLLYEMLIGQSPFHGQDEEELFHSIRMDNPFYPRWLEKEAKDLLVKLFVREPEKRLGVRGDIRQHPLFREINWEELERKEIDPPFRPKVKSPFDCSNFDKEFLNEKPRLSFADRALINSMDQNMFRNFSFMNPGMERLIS
Mitogen-activated protein kinase 11 (Homo sapiens), sequence (Q15759 whole entry): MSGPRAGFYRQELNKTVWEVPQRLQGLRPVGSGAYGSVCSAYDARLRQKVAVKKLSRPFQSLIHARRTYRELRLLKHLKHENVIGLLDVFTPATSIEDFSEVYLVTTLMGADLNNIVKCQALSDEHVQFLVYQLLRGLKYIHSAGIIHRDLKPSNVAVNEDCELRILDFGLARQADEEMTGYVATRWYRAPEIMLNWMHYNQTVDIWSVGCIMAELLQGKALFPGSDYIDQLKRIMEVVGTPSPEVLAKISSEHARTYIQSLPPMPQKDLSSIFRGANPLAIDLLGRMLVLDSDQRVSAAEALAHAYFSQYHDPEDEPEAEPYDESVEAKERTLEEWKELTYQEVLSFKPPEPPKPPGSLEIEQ

For the compound `O=C1NC(=O)/C(=C/c2ccc(-c3ccc(F)cc3O)o2)S1`, the Activity in [1] was found to be 91%; in [2] it was 98%; in [4], 84%; in [6], 96%; in data set [7], 91%; in data set [8] it was 93%. Besides, the Activity is 102% in data set [9]; 90% in data set [10]; 104% in data set [11]; 89% in data set [12]; 93% in data set [14]; 109% in data set [15]. Further, the Activity in data set [16] was found to be 117%; in data set [17], 104%; in [18], 93%; in data set [19], 73%. In data set [3], this compound yielded a T1/2 of 39 min. In data set [5], the metabolised at 1 h came out at 16%. Moreover, in [13], the IC50 (commonly the concentration at which inhibition is half-maximal) is 53 µM.
